The values below come from ChEMBL document CHEMBL5108087, “Synthesis and biological evaluation of paeoveitol D derivatives as new melatonin receptor agonists with antidepressant activities” (RSC Med Chem, 2022).

In data set [1] the target is T1, Melatonin receptor type 1A (Homo sapiens, UniProt P48039). Nature of the data set: Agonist activity at human MT1 receptor transfected in HEK293T cells co-transfected with tet-inducible luciferase reporter plasmid, pCDNA3.1(+)-CMV-betaArrestin2-tev plasmid and TANGO plasmid assessed as tango arrestin recruitment by measuring maximum activity incubated for 24 hrs by TANGO-GPCR assay based luminescence plate reader analysis relative to agomelatine. The data set is classed as functional, cell-based. The note with it: filed as agonist. In short, it runs like this: (§1)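 Tango arrestin recruitment: 293T cells transiently transfected with a tet-inducible luciferase reporter, CMV-βArrestin2-TEV and TANGO receptor plasmids. On day 2, replated at 20 000 cells per well on poly-L-lysine. Drug added on day 3. On day 4, luciferase reagent added for 20 min and luminescence counted. Curves fitted; data given as mean ± SD.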

Data set [2] addresses T1, Melatonin receptor type 1A. Nature of the data set: Agonist activity at human MT1 receptor transfected in HEK293T cells co-transfected with tet-inducible luciferase reporter plasmid, pCDNA3.1(+)-CMV-betaArrestin2-tev plasmid and TANGO plasmid assessed as tango arrestin recruitment by measuring maximum activity incubated for 24 hrs by TANGO-GPCR assay based luminescence plate reader analysis relative to 2-phenylmelatonin. The format is functional, cell-based. Conditions: filed as agonist. In a few lines: as §1
(In a reporter assay the amount or activity of a reporter protein is the signal.)

In data set [3] the test system is HEK293T. Nature of the data set: Agonist activity at human MT1 N162A mutant receptor transfected in HEK293T cells co-transfected with tet-inducible luciferase reporter plasmid, pCDNA3.1(+)-CMV-betaArrestin2-tev plasmid and TANGO plasmid assessed as shift in concentration response curve incubated for 24 hrs by TANGO-GPCR assay based luminescence plate reader analysis relative to agomelatine. The data set is classed as cell-based. The note with it: filed as agonist. In short, it runs like this: (§2)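 293T cells transiently transfected with tet-inducible luciferase reporter, pCDNA3.1(+)-CMV-bArrestin2-tev and TANGO receptor plasmids (wild-type or point mutant). Next day plated at 20 000 cells/well on poly-L-lysine; drug added day 3. Day 4, Bright-Glo added, 20 min, then luminescence read. Concentration–response curves fitted; data mean ± SD.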

Data set [4] relates to HEK293T. Nature of the data set: Agonist activity at human MT1 Q181A mutant receptor transfected in HEK293T cells co-transfected with tet-inducible luciferase reporter plasmid, pCDNA3.1(+)-CMV-betaArrestin2-tev plasmid and TANGO plasmid assessed as shift in concentration response curve incubated for 24 hrs by TANGO-GPCR assay based luminescence plate reader analysis relative to agomelatine. The format is cell-based. Conditions: filed as agonist. In short, it runs like this: as §2

Data set [5] relates to Mus musculus. Nature of the data set: Antidepressant activity in Kunming mouse assessed as decrease in immobility time at 80 mg/kg, po administered two times at 1 hrs and 24 hrs and measured at last 4 mins of 6 mins test by forced swim test relative to fluoxetine. The data set is classed as functional. Set-up: scale not given: the % may be the effect or the level left. Conditions: time 1444 min, 24.07 h. In short, it runs like this:
(§3)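 Male Kunming mice, 15–18 g, housed six per cage at 22 ± 1 °C on a 12 h light/dark cycle. Oral dosing 24 h and 1 h before the test. Each mouse placed in a cylinder (25 cm high, 15 cm diameter) holding 10 cm of water at 25 ± 1 °C and made to swim 6 min; immobility over the last 4 min scored by video tracking.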

Data set [6] has as its system Mus musculus. Nature of the data set: Antidepressant activity in Kunming mouse assessed as decrease in immobility time at 160 mg/kg, po administered two times at 1 hrs and 24 hrs and measured at last 4 mins of 6 mins test by forced swim test relative to fluoxetine. Set-up: scale not given: the % may be the effect or the level left. The format is functional. Conditions: time 1444 min, 24.07 h. In short, it runs like this:
as §3

Data set [7] relates to Mus musculus. Put plainly: Antidepressant activity in Kunming mouse assessed as decrease in immobility time at 80 mg/kg, po and measured after 14 days by forced swim test relative to control. The note with it: time 14 day. The format is functional. Also on record: scale not given: the % may be the effect or the level left. In a few lines:
(§4)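 Male Kunming mice, 15–18 g, given the test compound orally for 14 days. Forced swim then done in a cylinder 25 cm high and 15 cm in diameter, water 10 cm deep at 25 ± 1 °C. Swim lasted 6 min and immobility over the final 4 min was video-scored against the vehicle group.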

For data set [8], the system named is Mus musculus. Nature of the data set: Antidepressant activity in Kunming mouse assessed as decrease in immobility time at 160 mg/kg, po and measured after 14 days by forced swim test relative to control. The data set is classed as functional. Also on record: scale not given: the % may be the effect or the level left. The note with it: time 14 day. In a few lines:
as §4

The test system of data set [9] is Mus musculus. Nature of the data set: Antidepressant activity in kunming mouse assessed as increase in dopamine level in striatum at 160 mg/kg, po measured after 14 days by HPLC-ECD analysis. The note with it: time 14.0 day. The format is functional, organism-based. In a few lines: (§5)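 Male Kunming mice dosed orally with vehicle or 160 mg kg−1 for 14 days, then killed by cervical dislocation. Brain regions dissected on ice, homogenized in 0.2 M perchloric acid with 0.1 mM EDTA and spun at 4 °C for 20 min. Supernatant analysed by HPLC-ECD at +0.50 V, mobile phase pH 3.0. Amounts given in ng g−1 as mean ± SEM, n = 12.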

Data set [10] relates to Mus musculus. Nature of the data set: Antidepressant activity in kunming mouse assessed as increase in dopamine level in hypothalamus at 160 mg/kg, po measured after 14 days by HPLC-ECD analysis. The format is functional, organism-based. Conditions: time 14.0 day. In a few lines: as §5
For data set [11], the system named is Mus musculus. Nature of the data set: Antidepressant activity in kunming mouse assessed as increase in 5-HT level in striatum at 160 mg/kg, po measured after 14 days by HPLC-ECD analysis. The format is functional, organism-based. Conditions: time 14.0 day. In short, it runs like this:
as §5

Data set [12] has as its system Mus musculus. Put plainly: Antidepressant activity in kunming mouse assessed as increase in 5-HT level in thalamus at 160 mg/kg, po measured after 14 days by HPLC-ECD analysis. The data set is classed as functional, organism-based. Conditions: time 14.0 day. In short, it runs like this:
as §5

Data set [13] relates to Mus musculus. Put plainly: Antidepressant activity in kunming mouse assessed as increase in 5-HT level in hypothalamus at 160 mg/kg, po measured after 14 days by HPLC-ECD analysis. The data set is classed as functional, organism-based. The note with it: time 14.0 day. In short, it runs like this:
as §5

Data set [14] concerns Mus musculus. Put plainly: Antidepressant activity in kunming mouse assessed as decrease in DOPAC level in hippocampus at 160 mg/kg, po measured after 14 days by HPLC-ECD analysis. The note with it: time 14.0 day. The format is functional, organism-based. In short, it runs like this: as §5
For data set [15], the system named is Mus musculus. Put plainly: Antidepressant activity in kunming mouse assessed as decrease in DOPAC level in striatum at 160 mg/kg, po measured after 14 days by HPLC-ECD analysis. The format is functional, organism-based. Conditions: time 14.0 day. In short, it runs like this: as §5
For data set [16], the system named is Mus musculus. Nature of the data set: Antidepressant activity in kunming mouse assessed as decrease in DOPAC level in thalamus at 160 mg/kg, po measured after 14 days by HPLC-ECD analysis. The note with it: time 14.0 day. The data set is classed as functional, organism-based. In short, it runs like this: as §5
For data set [17], the system named is Mus musculus. Put plainly: Antidepressant activity in kunming mouse assessed as decrease in DOPAC level in hypothalamus at 160 mg/kg, po measured after 14 days by HPLC-ECD analysis. The format is functional, organism-based. The note with it: time 14.0 day. In short, it runs like this:
as §5

Data set [18] concerns Mus musculus. Put plainly: Antidepressant activity in kunming mouse assessed as decrease in 5-HIAA level in frontal cortex at 160 mg/kg, po measured after 14 days by HPLC-ECD analysis. Conditions: time 14.0 day. The format is functional, organism-based. In a few lines:
as §5

Data set [19] relates to Mus musculus. Put plainly: Antidepressant activity in kunming mouse assessed as decrease in 5-HIAA level in hypothalamus at 160 mg/kg, po measured after 14 days by HPLC-ECD analysis. The format is functional, organism-based. The note with it: time 14.0 day. In a few lines:
as §5

Data set [20] can be described thus: Half-life in Kunming mouse at 80 mg/kg, po administered as single dose and measured upto 24 hrs. The format is ADME, organism-based. The note with it: in vivo.
Data set [21] is described as follows: Tmax in Kunming mouse at 80 mg/kg, po administered as single dose and measured upto 24 hrs. The data set is classed as ADME, organism-based. The note with it: in vivo.
Data set [22] in a line: Clearance in Kunming mouse at 80 mg/kg, po administered as single dose and measured upto 24 hrs. The format is ADME, organism-based. The note with it: in vivo.
A short description of data set [23]: Subacute toxicity in Kunming mouse assessed as animal death at 240 mg/kg, po administered for 14 days. The note with it: in vivo, 336 h, time 14 day. The format is organism-based. In a few lines:
(§6)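 Subacute oral study following OECD 425. Animals randomised into two groups of six. Vehicle control received 0.5% CMC-Na orally for 14 consecutive days; the treated group received 240 mg kg−1 body weight orally for 14 consecutive days.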

Data set [24] can be described thus: Subacute toxicity in Kunming mouse assessed as effect on heart structure at 240 mg/kg, po administered for 14 days. Conditions: in vivo, 336 h, time 14 day. The data set is classed as organism-based. In a few lines:
as §6

Molecules are shown by their SMILES. The source made the active and inactive calls. The calls are words filed in the database; no cut-off is given here.

T1 sequence (P48039 whole entry): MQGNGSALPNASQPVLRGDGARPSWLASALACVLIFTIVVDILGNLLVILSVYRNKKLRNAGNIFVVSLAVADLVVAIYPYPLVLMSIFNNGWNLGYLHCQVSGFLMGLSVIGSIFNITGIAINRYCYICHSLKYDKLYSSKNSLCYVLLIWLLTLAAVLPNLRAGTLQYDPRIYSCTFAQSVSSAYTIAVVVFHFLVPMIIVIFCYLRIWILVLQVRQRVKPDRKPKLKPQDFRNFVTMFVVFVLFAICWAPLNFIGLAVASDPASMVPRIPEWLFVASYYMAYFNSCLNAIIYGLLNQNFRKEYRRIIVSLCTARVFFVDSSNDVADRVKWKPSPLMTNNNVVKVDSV

One may read the Emax as the size of the effect at its maximum, as opposed to the concentration needed. As a reminder, the half-life is the time in which the quantity being followed falls by half. In general, Tmax refers to the time from dosing to the highest level. Usually CL/F stands for clearance divided by bioavailability, as obtained after extravascular dosing. As to `COc1cc2c(CN3CCN(C)CC3)coc2cc1C`, the maximal effect (Emax) in data set [1] amounted to 57%; in data set [2], 46%. In addition, the result in data set [3], in data set [4], in data set [9], in data set [10], in data set [11] and in data set [12] was Active. The outcome in data set [13], in data set [14], in data set [15], in data set [16], in data set [17] and in [18] was Active. In addition, the result in data set [19] was Active. In addition, the Activity in data set [5] is given as 26%; in [6], 29%; in data set [7] it was 26%; in data set [8] it was 28%; in [23], “Non-Toxic”; in [24] it was “Non-Toxic”. Besides, the half-life in data set [20] was 328 min. Also, the time of peak concentration (Tmax) in data set [21] was 4.98 min. Besides, in data set [22], the apparent clearance CL/F was 237 mL/min.
